{
  "source": "paper PMC2807935",
  "about": "(Naunyn-Schmiedeberg's Archives of Pharmacology, 2010)",
  "key": {"[1]": {"conditions": "at 200 mg; ref Brune and Hinz [2004]; Hinz et al. [2007]; cited from earlier work"}, "plasma proteins": {"test_system": "plasma proteins", "conditions": "ref Agrawal et al. [2003b]; cited from earlier work"}, "[2]": {"experiment": "Secondary clinical parameters: pain scores, analgesic consumption, side effects", "type": "in vivo, human"}, "[3]": {"test_system": "PGE2 production in tissue", "experiment": "PGE2 concentrations in tissue exudate", "type": "in vivo, human", "summary_of_the_method": "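Patients given oral 120 mg or placebo at 7.00 am on postoperative day 1 after non-cemented hip arthroplasty. Hip drain emptied 1 h before each scheduled time (0, 1, 3, 8, 12, 24 h), then exudate collected over 60 min. Exudate centrifuged, supernatant frozen at −30°C. PGE2 measured by enzyme immunoassay (LOQ 15 pg/mL). Times are collection-interval midpoints; changes expressed versus baseline.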"}, "COX-2": {"test_system": "COX-2", "conditions": "after a single dose of 120 mg; ref Dallob et al. [2003]; cited from earlier work"}, "[4]": {"conditions": "cited from earlier work"}, "[5]": {"experiment": "Pharmacokinetics of oral etoricoxib in plasma, CSF and tissue exudate", "type": "in vivo, human", "conditions": "for Tmax: t max"}, "[6]": {"conditions": "post-dose, monkeys; ref Riendeau et al. [2001]; cited from earlier work"}, "[7]": {"conditions": "patient R02, 50% of peak concentrations"}, "[8]": {"conditions": "patient R06, 50% of peak concentrations"}},
  "note": "Several values for one entry are separate records, joined by “and”; a condition that tells them apart may be missing. Equal entries are not always repeated.",
  "data": [
    {"smiles": "Cc1ccc(-c2cc(C(F)(F)F)nn2-c2ccc(S(N)(=O)=O)cc2)cc1", "note": "[celecoxib]", "values": [
      {"measurement": "Bioavailability", "setting": "[1]", "value": "20–60%"}
    ]},
    {"smiles": "Cc1ccc(-c2ncc(Cl)cc2-c2ccc(S(C)(=O)=O)cc2)cn1", "note": "[etoricoxib]", "values": [
      {"measurement": "Bound to plasma proteins", "setting": "plasma proteins", "value": 92, "unit": "%"},
      {"measurement": "Perioperative side effects", "setting": "[2]; 120 mg oral on postoperative day 1", "value": "no perioperative side effects related to the administration of etoricoxib"},
      {"measurement": "Postoperative pain and opioid consumption versus placebo", "setting": "[2]; both groups received standard IT and parenteral pain medication, study not designed to detect differences", "value": "no meaningful differences"},
      {"measurement": "PGE2 concentration in tissue exudate, overall for all values (PGE2 Hip, n = 88)", "setting": "[3]; 120 mg etoricoxib oral, day 1 post-surgery, n = 8, mean (SD)", "value": "11.9 (10.2) ng/mL"},
      {"measurement": "PGE2 concentration in tissue exudate", "setting": "[3]; 0.5 h after 120 mg oral, midpoint of collection interval, mean (SD)", "value": "18.1 (8.8) ng/mL"},
      {"measurement": "PGE2 concentration in tissue exudate", "setting": "[3]; 1.5 h after 120 mg oral, mean (SD)", "value": "24.4 (10.5) ng/mL"},
      {"measurement": "PGE2 concentration in tissue exudate", "setting": "[3]; 2.5 h after 120 mg oral, mean (SD)", "value": "20.9 (16.1) ng/mL"},
      {"measurement": "PGE2 concentration in tissue exudate", "setting": "[3]; 5.0 h after 120 mg oral, mean (SD)", "value": "16.9 (13.6) ng/mL"},
      {"measurement": "PGE2 concentration in tissue exudate", "setting": "[3]; 7.5 h after 120 mg oral, mean (SD)", "value": "12.1 (9.3) ng/mL"},
      {"measurement": "PGE2 concentration in tissue exudate", "setting": "[3]; 9.5 h after 120 mg oral, mean (SD)", "value": "7.9 (6.0) ng/mL"},
      {"measurement": "PGE2 concentration in tissue exudate", "setting": "[3]; 11.5 h after 120 mg oral, mean (SD)", "value": "6.4 (5.1) ng/mL"},
      {"measurement": "PGE2 concentration in tissue exudate", "setting": "[3]; 17.5 h after 120 mg oral, mean (SD)", "value": "6.2 (6.2) ng/mL"},
      {"measurement": "PGE2 concentration in tissue exudate", "setting": "[3]; 23.5 h after 120 mg oral, mean (SD)", "value": "2.3 (0.7) ng/mL"},
      {"measurement": "Duration of the significant PGE2 difference to placebo", "setting": "[3]; till the end of the observation period", "value": 18, "unit": "h"},
      {"measurement": "PGE2 concentration in tissue exudate", "setting": "[3]; time point Pre (baseline), n = 8, mean (SD)", "value": "7.7 (5.4) ng/mL"},
      {"measurement": "Time after medication at which the PGE2 difference to placebo became significant", "setting": "[3]; tissue exudate samples, material produced about 2 h after medication", "value": 5, "unit": "h"},
      {"measurement": "Ex vivo whole blood IC50 of COX-2 inhibition", "setting": "COX-2", "value": "about 360 ng/mL"},
      {"measurement": "Time after administration within which etoricoxib interferes with surgical pain", "setting": "[4]; patients, ref Clarke et al. [2009]", "value": "≤ 2", "unit": "h"},
      {"measurement": "Time after surgery before which etoricoxib was not analgesic", "setting": "[4]; thyroid surgery, ref Smirnov et al. [2008]", "value": "≥ 6", "unit": "h"},
      {"measurement": "CSF concentration", "setting": "[5]; 1 h later than in plasma", "value": "> 29", "unit": "ng/mL"},
      {"measurement": "CSF concentration at 1 h as part of the peak CSF concentration", "setting": "[5]; 1 h post-dose", "value": 34, "unit": "%"},
      {"measurement": "Etoricoxib in tissue exudate", "setting": "[5]; 2.5 h", "value": "virtually no drug detected"},
      {"measurement": "Concentration in CSF as fraction of that in plasma at corresponding times", "setting": "[5]; AUC0–24h and max. concentration ratios", "value": "1/20"},
      {"measurement": "Cmax", "setting": "[5]; CSF, n = 5, mean (± SD)", "value": "68.4 (30.6) ng/mL"},
      {"measurement": "Time to plateau in plasma and CSF", "setting": "[5]; both compartments", "value": "about 2 h"},
      {"measurement": "Plasma concentration", "setting": "[5]; during the first hour after 120 mg oral", "value": "> 360", "unit": "ng/mL"},
      {"measurement": "Cmax", "setting": "[5]; human, CSF, oral, 120 mg, c max, n = 5, mean (± SD)", "value": "~70", "unit": "ng/mL"},
      {"measurement": "Tmax", "setting": "[5]; human, CSF, oral, 120 mg, n = 5, median (range)", "value": 8, "unit": "h"},
      {"measurement": "AUC(0-t)", "setting": "[5]; human, CSF, po, 120 mg, AUC0–24h, n = 5, 120 mg oral, mean (± SD)", "value": 955, "unit": "ng·h/mL"},
      {"measurement": "Kp at 8 h", "setting": "[5]; human, CSF/plasma, oral, 120 mg, CSF/plasma conc. ratio at t max, n = 5, mean (± SD), at 8 h", "value": 0.06},
      {"measurement": "Kp", "setting": "[5]; human, CSF/unbound plasma, oral, 120 mg, CSF/plasma ratio of the unbound fractions (CSF/Pu), at equilibrium (2–24 h), estimated", "value": "~0.56"},
      {"measurement": "Cmax", "setting": "[5]; human, plasma, oral, 120 mg, c max, plasma, n = 5 subgroup, mean (± SD)", "value": 1440, "unit": "ng/mL"},
      {"measurement": "Cmax", "setting": "[5]; human, plasma, oral, 120 mg, c max, n = 8 (all patients), mean (± SD)", "value": 1740, "unit": "ng/mL"},
      {"measurement": "Tmax", "setting": "[5]; human, plasma, oral, 120 mg, plasma, n = 5 subgroup, median (range)", "value": 4, "unit": "h"},
      {"measurement": "Tmax", "setting": "[5]; human, plasma, oral, 120 mg, n = 8 (all patients), median (range)", "value": 3, "unit": "h"},
      {"measurement": "Individual CSF lag times with respect to (50%) peak plasma concentration", "setting": "[5]; in all but one case", "value": "≤ 2", "unit": "h"},
      {"measurement": "Time to meaningful (COX-2 inhibitory) CSF concentrations", "setting": "[5]; in nearly all patients", "value": "≤ 2", "unit": "h"},
      {"measurement": "Max. CSF/plasma conc. ratio", "setting": "[5]; individual maximal concentration ratios, between 3 and 12 h, mean ± SD, n = 5", "value": "7.3 (2.1) %"},
      {"measurement": "Time of peak CSF concentration", "setting": "[5]; mean concentration-time curve, CSF", "value": 8, "unit": "h"},
      {"measurement": "Lag time plasma vs. CSF", "setting": "[5]; mean of patients", "value": 2, "unit": "h"},
      {"measurement": "Lag time plasma vs. tissue exudate", "setting": "[5]; mean of patients", "value": 3.8, "unit": "h"},
      {"measurement": "Lag time plasma vs. tissue exudate", "setting": "[5]; median of patients, without correction for the delay of sampling", "value": 4, "unit": "h"},
      {"measurement": "CSF/plasma ratio AUC0–24h", "setting": "[5]; n = 5, mean (range) of individual ratios", "value": "4.4% and 4.4 (2–7) %"},
      {"measurement": "CSF/plasma conc. ratio at t max", "setting": "[5]; n = 5, mean (± SD), at 8 h", "value": "6.3 (2.0) %"},
      {"measurement": "t max for CSF/plasma conc. ratio", "setting": "[5]; n = 5, median (range)", "value": "8 (3–12) h"},
      {"measurement": "Lag time plasma vs. CSF", "setting": "[5]; patient R01, 50% of peak concentrations", "value": 1, "unit": "h"},
      {"measurement": "Lag time plasma vs. tissue exudate", "setting": "[5]; patient R01, with respect to 50% of peak concentrations", "value": 4, "unit": "h"},
      {"measurement": "Lag time plasma vs. CSF", "setting": "[5]; [7]", "value": 2, "unit": "h"},
      {"measurement": "Lag time plasma vs. tissue exudate", "setting": "[5]; [7]", "value": 4, "unit": "h"},
      {"measurement": "Lag time plasma vs. CSF", "setting": "[5]; patient R05, in brackets: invalid data due to missing values", "value": "(2) h"},
      {"measurement": "Lag time plasma vs. CSF", "setting": "[5]; [8]", "value": 0, "unit": "h"},
      {"measurement": "Lag time plasma vs. tissue exudate", "setting": "[5]; [8]", "value": 1.5, "unit": "h"},
      {"measurement": "Lag time plasma vs. tissue exudate", "setting": "[5]; patient R07, 50% of peak concentrations", "value": 6.5, "unit": "h"},
      {"measurement": "Lag time plasma vs. CSF", "setting": "[5]; patient R07, in brackets: invalid data due to missing values", "value": "(3) h"},
      {"measurement": "Lag time plasma vs. CSF", "setting": "[5]; patient R09, 50% of peak concentrations", "value": 7, "unit": "h"},
      {"measurement": "CSF peak concentration", "setting": "[5]; patient R09, 8 h post-medication", "value": 108, "unit": "ng/mL"},
      {"measurement": "Median CSF lag time with respect to 50% of the peak concentration in plasma", "setting": "[5]; patient R09 not included", "value": 0.5, "unit": "h"},
      {"measurement": "Range of CSF lag time with respect to 50% of the peak concentration in plasma", "setting": "[5]; patient R09 not included", "value": "0 to 2", "unit": "h"},
      {"measurement": "Lag time plasma vs. tissue exudate", "setting": "[5]; patient R10, 50% of peak concentrations", "value": 3, "unit": "h"},
      {"measurement": "Lag time plasma vs. CSF", "setting": "[5]; patient R10, in brackets: invalid data due to missing values", "value": "(0) h"},
      {"measurement": "Lag time plasma vs. CSF", "setting": "[5]; patient R12, 50% of peak concentrations", "value": 0, "unit": "h"},
      {"measurement": "Onset of antipyretic action", "setting": "[6]", "value": "about 2 h"}
    ]}
  ]
}
